Results as given in ChEMBL document CHEMBL1649119, “Daptomycin pharmacokinetics in adult oncology patients with neutropenic fever” (Antimicrob Agents Chemother, 2009).

Key:
[1] = Cmax in healthy adult human at 6 mg/kg, iv administered as single dose 30 mins infusion; format: ADME, organism-based; set-up: dose 6 mg/kg, route intravenous; conditions: in vivo
[2] = Cmax in adult human subjects at 6 mg/kg, iv administered as single dose 30 mins infusion; format: ADME, organism-based; set-up: dose 6 mg/kg, route intravenous; conditions: in vivo
[3] = Apparent volume of distribution during terminal phase in healthy human subjects at 10 mg/kg, iv administered as 30 mins infusion every 24 hrs measured on day 14; format: ADME, organism-based; set-up: dose 10 mg/kg, route intravenous; conditions: in vivo
[4] = Unbound fraction in healthy human plasma at 6 mg/kg, iv administered as 30 mins infusion every 24 hrs measured on day 1; format: ADME, organism-based; set-up: dose 6 mg/kg, route intravenous
[5] = Unbound fraction in healthy human plasma at 8 mg/kg, iv administered as 30 mins infusion every 24 hrs measured on day 1; format: ADME, organism-based; set-up: dose 8 mg/kg, route intravenous
[6] = Unbound fraction in healthy human plasma at 8 mg/kg, iv administered as 30 mins infusion every 24 hrs measured on day 14; format: ADME, organism-based; set-up: dose 8 mg/kg, route intravenous
[7] = Tmax in cancer patient with neutropenic fever at 6 mg/kg, iv administered as 30 mins infusion every 24 hrs; format: ADME, organism-based; set-up: dose 6 mg/kg, route intravenous; conditions: human, in vivo
In short: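 29 adult oncology patients with neutropenic fever received 6 mg/kg (total body weight) daptomycin as a 30-min IV infusion every 24 h. Plasma was sampled predose, at end of infusion, and 0.5, 1, 2, 4, 8, 12 and 24 h after infusion start. Total drug was measured by validated HPLC (linear 1–100 μg/ml, detection limit 1 μg/ml). Tmax was the observed value, analysed noncompartmentally.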

[8] = Plasma protein binding in human after 8 hrs; format: ADME, cell-free; conditions: read-out: PPB (converted)
In short: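 Neutropenic-fever oncology patients received 6 mg/kg IV daptomycin; serum was drawn 0.5, 2 and 8 h after the end of infusion. Free drug was obtained by ultrafiltration (30,000-MW cutoff) and quantified by HPLC against a saline-matrix curve of 0.25–100 μg/ml, with total plasma drug also measured. Percent bound was (total − free)/total × 100; results are given as mean ± SD.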

[9] = Apparent volume of distribution during terminal phase in healthy human subjects at 8 mg/kg, iv administered as 30 mins infusion every 24 hrs measured on day 4; format: ADME, organism-based; set-up: dose 8 mg/kg, route intravenous; conditions: in vivo
[10] = Apparent volume of distribution during terminal phase in healthy human at 8 mg/kg, iv administered as 30 mins infusion every 24 hrs measured on day 7; format: ADME, organism-based; set-up: dose 8 mg/kg, route intravenous; conditions: in vivo
[11] = Renal clearance in healthy adult human at 6 mg/kg, iv administered as single dose 30 mins infusion; format: ADME, organism-based, Kidney; set-up: dose 6 mg/kg, route intravenous; conditions: in vivo, read-out: CL_renal (converted)
[12] = Renal clearance in nonobese human at 4 mg/kg, iv administered as single dose 30 mins infusion; format: ADME, organism-based, Kidney; set-up: dose 4 mg/kg, route intravenous; conditions: in vivo, read-out: CL_renal (converted)
[13] = Renal clearance in old healthy human at 4 mg/kg, iv administered as single dose 30 mins infusion; format: ADME, organism-based, Kidney; set-up: dose 4 mg/kg, route intravenous; conditions: in vivo, read-out: CL_renal (converted)
[14] = Renal clearance in young healthy human at 4 mg/kg, iv administered as single dose 30 mins infusion; format: ADME, organism-based, Kidney; set-up: dose 4 mg/kg, route intravenous; conditions: in vivo, read-out: CL_renal (converted)
[15] = AUC (0 to infinity) in young healthy human at 4 mg/kg, iv administered as single dose 30 mins infusion; format: ADME, organism-based; set-up: dose 4 mg/kg, route intravenous, time infinity; conditions: plasma
[16] = AUC (0 to infinity) in healthy human subjects at 12 mg/kg, iv administered as 30 mins infusion every 24 hrs measured on day 4; format: ADME, organism-based; set-up: time infinity, dose 12 mg/kg, route intravenous; conditions: plasma
[17] = AUC (0 to infinity) in healthy human subjects at 8 mg/kg, iv administered as 30 mins infusion every 24 hrs measured on day 4; format: ADME, organism-based; set-up: dose 8 mg/kg, route intravenous, time infinity; conditions: plasma
[18] = test system: Homo sapiens; experiment: AUC (0 to infinity) in healthy human subjects at 6 mg/kg, iv administered as 30 mins infusion every 24 hrs measured on day 1; format: ADME, organism-based, Plasma; set-up: time infinity, dose 6 mg/kg, route intravenous; conditions: in vivo
[19] = AUC (0 to infinity) in healthy human at 8 mg/kg, iv administered as 30 mins infusion every 24 hrs measured on day 14; format: ADME, organism-based; set-up: time infinity, dose 8 mg/kg, route intravenous; conditions: plasma
[20] = AUC (0 to infinity) in healthy human at 8 mg/kg, iv administered as 30 mins infusion every 24 hrs measured on day 1; format: ADME, organism-based; set-up: time infinity, dose 8 mg/kg, route intravenous; conditions: plasma
[21] = AUC (0 to infinity) in healthy human at 4 mg/kg, iv administered as 30 mins infusion every 24 hrs measured on day 1; format: ADME, organism-based; set-up: time infinity, dose 4 mg/kg, route intravenous; conditions: plasma
[22] = Cmax in healthy human subjects at 10 mg/kg, iv administered as 30 mins infusion every 24 hrs measured on day 14; format: ADME, organism-based; set-up: dose 10 mg/kg, route intravenous; conditions: in vivo
[23] = Cmax in healthy human at 6 mg/kg, iv administered as 30 mins infusion every 24 hrs measured on day 7; format: ADME, organism-based; set-up: dose 6 mg/kg, route intravenous; conditions: in vivo
[24] = Cmax in healthy human at 4 mg/kg, iv administered as 30 mins infusion every 24 hrs measured on day 7; format: ADME, organism-based; set-up: dose 4 mg/kg, route intravenous; conditions: in vivo
[25] = Drug excretion in healthy human urine assessed as unchanged drug at 4 mg/kg, iv administered as single dose 30 mins infusion; format: ADME, organism-based; set-up: dose 4 mg/kg, route intravenous; conditions: read-out: Drug uptake
[26] = Mean residence time in old healthy human at 4 mg/kg, iv administered as single dose 30 mins infusion; format: ADME, organism-based; set-up: dose 4 mg/kg, route intravenous; conditions: in vivo
[27] = Mean residence time in young healthy human at 4 mg/kg, iv administered as single dose 30 mins infusion; format: ADME, organism-based; set-up: dose 4 mg/kg, route intravenous; conditions: in vivo
[28] = Mean residence time in healthy human at 4 mg/kg, iv administered as single dose 30 mins infusion; format: ADME, organism-based; set-up: dose 4 mg/kg, route intravenous; conditions: in vivo
[29] = Apparent volume of distribution in young healthy human at 4 mg/kg, iv administered as single dose 30 mins infusion; format: ADME, organism-based; set-up: dose 4 mg/kg, route intravenous; conditions: in vivo
[30] = Volume of distribution at steady state in adult human subjects at 6 mg/kg, iv administered as single dose 30 mins infusion; format: ADME, organism-based; set-up: dose 6 mg/kg, route intravenous; conditions: in vivo, read-out: Vdss
[31] = Volume of distribution at steady state in adult human with hepatic impairment at 6 mg/kg, iv administered as single dose 30 mins infusion; format: ADME, organism-based; set-up: dose 6 mg/kg, route intravenous; conditions: in vivo, read-out: Vdss
[32] = Volume of distribution at steady state in nonobese human subjects at 4 mg/kg, iv administered as single dose 30 mins infusion; format: ADME, organism-based; set-up: dose 4 mg/kg, route intravenous; conditions: in vivo, read-out: Vdss
[33] = Volume of distribution at steady state in nonobese human at 4 mg/kg, iv administered as single dose 30 mins infusion; format: ADME, organism-based; set-up: dose 4 mg/kg, route intravenous; conditions: in vivo, read-out: Vdss
[34] = Volume of distribution at steady state in young healthy human at 4 mg/kg, iv administered as single dose 30 mins infusion; format: ADME, organism-based; set-up: dose 4 mg/kg, route intravenous; conditions: in vivo, read-out: Vdss
[35] = Clearance in healthy adult human at 6 mg/kg, iv administered as single dose 30 mins infusion; format: ADME, organism-based; set-up: dose 6 mg/kg, route intravenous; conditions: in vivo
[36] = Clearance in morbidly obese adult human at 4 mg/kg, iv administered as single dose 30 mins infusion; format: ADME, organism-based; set-up: dose 4 mg/kg, route intravenous; conditions: in vivo
[37] = Clearance in nonobese adult human at 4 mg/kg, iv administered as single dose 30 mins infusion; format: ADME, organism-based; set-up: dose 4 mg/kg, route intravenous; conditions: in vivo
[38] = Clearance in young healthy human at 4 mg/kg, iv administered as single dose 30 mins infusion; format: ADME, organism-based; set-up: dose 4 mg/kg, route intravenous; conditions: in vivo
[39] = test system: Homo sapiens; experiment: Unbound clearance in healthy human at 8 mg/kg, iv administered as 30 mins infusion every 24 hrs measured on day 7; format: ADME, organism-based; set-up: dose 8 mg/kg, route intravenous; conditions: in vivo
[40] = Clearance in healthy human subjects at 12 mg/kg, iv administered as 30 mins infusion every 24 hrs measured on day 14; format: ADME, organism-based; set-up: dose 12 mg/kg, route intravenous; conditions: in vivo
[41] = Clearance in healthy human subjects at 10 mg/kg, iv administered as 30 mins infusion every 24 hrs measured on day 1; format: ADME, organism-based; set-up: dose 10 mg/kg, route intravenous; conditions: in vivo
[42] = Half life in healthy human subjects at 8 mg/kg, iv administered as 30 mins infusion every 24 hrs measured on day 1; format: ADME, organism-based; set-up: dose 8 mg/kg, route intravenous; conditions: in vivo
[43] = Half life in healthy human at 8 mg/kg, iv administered as 30 mins infusion every 24 hrs measured on day 7; format: ADME, organism-based; set-up: dose 8 mg/kg, route intravenous; conditions: in vivo
[44] = Half life in healthy human at 4 mg/kg, iv administered as 30 mins infusion every 24 hrs measured on day 7; format: ADME, organism-based; set-up: dose 4 mg/kg, route intravenous; conditions: in vivo

CCCCCCCCCC(=O)N[C@@H](Cc1c[nH]c2ccccc12)C(=O)N[C@H](CC(N)=O)C(=O)N[C@@H](CC(=O)O)C(=O)N[C@@H]1C(=O)NCC(=O)N[C@@H](CCCN)C(=O)N[C@@H](CC(=O)O)C(=O)N[C@H](C)C(=O)N[C@@H](CC(=O)O)C(=O)NCC(=O)N[C@H](CO)C(=O)N[C@@H]([C@H](C)CC(=O)O)C(=O)N[C@@H](CC(=O)c2ccccc2N)C(=O)O[C@@H]1C gave a Cmax [1] of 82 µg/mL, a Cmax [2] of 118 µg/mL and a Vd [3] of 0.0858 L/kg. For the same compound, the fraction unbound at 1 day [4] was 0.07, the fraction unbound at 1 day [5] was 0.09 and the fraction unbound at 14 day [6] was 0.09. It also gave a Tmax [7] of 0.6 h, a fraction unbound at 8 h [8] of 0.068 and a Vd [9] of 0.101 L/kg. For the same compound, the Vd [10] was 0.092 L/kg, the CL renal at 0.5 h [11] was 0.064 mL/min/kg and the CL renal at 0.5 h [12] was 0.098 mL/min/kg. The CL renal at 0.5 h [13] was 0.0712 mL/min/kg, the CL renal at 0.5 h [14] was 0.12 mL/min/kg and the AUC(0-inf) [15] was 301 µg·h/mL. For the same compound, the AUC(0-inf) [16] was 1280 µg·h/mL, the AUC(0-inf) [17] was 858 µg·h/mL and the AUC [18] was 729.8 µg·h/mL. It also gave an AUC(0-inf) [19] of 1090 µg·h/mL, an AUC(0-inf) [20] of 1130 µg·h/mL and an AUC(0-inf) [21] of 425 µg·h/mL. For the same compound, the Cmax [22] was 139 µg/mL, the Cmax [23] was 98.6 µg/mL and the Cmax [24] was 57.8 µg/mL. The dose excreted at 0.5 h [25] was 59.7%, the MRT [26] was 15.9 h and the MRT [27] was 9.05 h. It also gave an MRT [28] of 10.9 h, a Vd [29] of 0.15 L/kg and a Vd [30] of 0.08 L/kg. For the same compound, the Vd [31] was 0.08 L/kg, the Vd [32] was 0.13 L/kg and the Vd [33] was 0.11 L/kg. The Vd [34] was 0.14 L/kg, the clearance [35] was 0.171 mL/min/kg and the clearance [36] was 0.13 mL/min/kg. It also gave a clearance [37] of 0.245 mL/min/kg, a clearance [38] of 0.252 mL/min/kg and a CL [39] of 0.682 mL/min/kg. For the same compound, the clearance [40] was 0.15 mL/min/kg, the clearance [41] was 0.165 mL/min/kg and the half-life [42] was 7.3 h. The half-life [43] was 9 h and the half-life [44] was 8.1 h.
